According to ChEMBL document CHEMBL1269004, “Synthesis of a 6-methyl-7-deaza analogue of adenosine that potently inhibits replication of polio and dengue viruses” (J Med Chem, 2010):
Calls of active or inactive are those of the source. The calls are words filed in the database; no cut-off is given here.

Tests used:
[1] = Cytotoxicity against human HeLaS3 cells after 24 hrs by celltiter-glo assay; type: cell-based; details: HeLa S3, 24 h
How it was run: (§1)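 HeLa S3 cells (4 × 10^3/well, plated 24 h before) exposed to a nucleoside concentration series at 37 °C, final 0.1% DMSO, for 7, 24 or 48 h. Cells PBS-washed; viability read as ATP-dependent luminescence (CellTiter-Glo) after 10 min at 22 °C. IC50 from a four-parameter fit of luminescence vs concentration.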

[2] = Cytotoxicity against human HeLaS3 cells after 7 hrs by celltiter-glo assay; type: cell-based; details: HeLa S3, 7 h; how it was run: as §1
dengue virus type 2 [3] = experiment: Antiviral activity against Dengue virus type 2 in BHK-21 cells assessed as inhibition of viral replication after 24 hrs by luciferase assay; type: functional, organism-based; details: BHK-21, 24 h
How it was run: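 BHK-21 cells stably carrying a luciferase DENV2 replicon, grown in DMEM/F-12 with 10% FBS. Seeded 24 h ahead, then exposed for 24 h to a nucleoside concentration series in media with 1% DMSO. Cells PBS-washed and lysed; luciferase luminescence read on the lysate.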

Enterovirus C [4] = experiment: Antiviral activity against Poliovirus infected in human HeLaS3 cells assessed as inhibition of viral replication treated 1 hr before infection measured after 2 days; type: functional, organism-based; details: HeLa S3
How it was run: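 HeLa S3 cells (1 × 10^5, plated 1 day prior) pretreated 1 h at 37 °C with nucleoside in 0.1% DMSO media, then infected with 1 × 10^6 PFU PV in PBS for 15 min at room temperature. Refed with nucleoside-containing media and infected 6 h at 37 °C. Cell-associated virus released by 3 freeze-thaw cycles and titered by plaque assay on HeLa S3 under 1% agarose for 2 days, with crystal violet stain. IC50 from a four-parameter fit.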

[5] = Cytotoxicity against human HeLaS3 cells after 48 hrs by celltiter-glo assay; type: cell-based; details: HeLa S3, 48 h; how it was run: as §1
[6] = Binding affinity to Poliovirus RNA-dependent RNA polymerase; parameters: species or system Enterovirus C; details: read-out: Kd(app)
dengue virus type 2 [7] = experiment: Antiviral activity against Dengue virus type 2 in Vero cells assessed as inhibition of viral replication after 6 days using neutral red dye by plaque assay; type: functional, organism-based; details: 144 h
How it was run: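 Cells infected with DENV2, then treated for 24 h at 37 °C with a concentration series in 1% DMSO media. Supernatant overlaid with 0.9% low-melting agarose in EMEM/0.5% FBS for 6 days at 37 °C, then a second agarose layer with 0.015% neutral red added overnight. Plaques counted as PFU/ml; IC50 from a four-parameter fit of titer vs concentration.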

dengue virus type 2 [8] = experiment: Antiviral activity against Dengue virus type 2 in Vero cells assessed as inhibition of viral RNA replication […] by RT-PCR analysis; type: functional, organism-based
[9] = Cytotoxicity against human HeLaS3 cells at 100 uM after 24 hrs by celltiter-glo assay; type: cell-based; details: HeLa S3, 24 h
How it was run: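 HeLa S3 cells (4 × 10^3/well) treated 24 h at 37 °C in 0.1% DMSO. Viability measured as ATP luminescence (CellTiter-Glo) after PBS wash, read after 10 min at 22 °C, and reported as % viable cells.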

Enterovirus C [10] = experiment: Activity at Poliovirus RNA-dependent RNA polymerase assessed as incorporation into opposite adenine and guanine of viral RNA by denaturing PAGE analysis
How it was run: (§2)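 Pre-assembled PV 3Dpol–sym/sub primer/template (32P end-labelled) complex formed for 3 min at 30 °C. Reaction at 30 °C in 50 mM HEPES pH 7.5 with 10 mM 2-mercaptoethanol, 5 mM MgCl2, 1 µM 3Dpol, 0.5 µM duplex RNA and 0.5 mM NTP, started by adding nucleotide. Stopped at 1, 5 or 10 min, run on denaturing PAGE, phosphorimaged, and expressed as % incorporation relative to the natural NTP.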

Enterovirus C [11] = experiment: Activity at Poliovirus RNA-dependent RNA polymerase assessed as incorporation into opposite uracil and cytosine of viral RNA by denaturing PAGE analysis; how it was run: as §2
Enterovirus C [12] = experiment: Activity at Poliovirus RNA-dependent RNA polymerase assessed as incorporation into opposite cytosine of viral RNA after 30 mins by denaturing PAGE analysis

Compound	IC50 [1] [µM]	IC50 [2] [µM]	IC50 (dengue virus type 2 [3]) [µM]	IC50 (Enterovirus C [4]) [µM]	IC50 [5] [µM]	Kd [6] [µM]	other results
Cc1ccnc2c1ncn2[C@@H]1O[C@H](CO)[C@@H](O)[C@H]1O	> 100	> 100	> 10	> 10	> 10	–	–
NC(=O)c1ncn([C@@H]2O[C@H](COP(=O)(O)OP(=O)(O)OP(=O)(O)O)[C@@H](O)[C@H]2O)n1 [RTP]	–	–	–	–	–	496	–
Nc1ncnc2c1ccn2[C@@H]1O[C@H](CO)[C@@H](O)[C@H]1O [TUBERCIDIN]	0.819	1.44	–	0.03	0.4	–	–
Cc1ncnc2c1ncn2[C@@H]1O[C@H](CO)[C@@H](O)[C@H]1O	6.68	17.7	5.46	1.01	2.2	–	–
Cc1ncnc2c1ccn2[C@@H]1O[C@H](CO)[C@@H](O)[C@H]1O	–	> 100	0.877	0.011	0.224	–	IC50 (dengue virus type 2 [7]): 0.062 µM; IC50 (dengue virus type 2 [8]): 0.039 µM; IC50 [9]: 0.986 µM
COC[C@H]1O[C@@H](n2ccc3c(C)ncnc32)[C@H](O)[C@@H]1O	> 100	> 100	> 10	> 10	> 100	–	–
Nc1ncnc2c1ncn2[C@@H]1O[C@H](COP(=O)(O)OP(=O)(O)OP(=O)(O)O)[C@@H](O)[C@H]1O [ADENOSINE TRIPHOSPHATE]	–	–	–	–	–	134	–
Cc1ncnc2c1ncn2[C@@H]1O[C@H](COP(=O)(O)OP(=O)(O)OP(=O)(O)O)[C@@H](O)[C@H]1O	–	–	–	–	–	170	Activity (Enterovirus C [10]): inactive; Activity (Enterovirus C [11]): Active; Activity (Enterovirus C [12]): 40%
Cc1nccc2c1ncn2[C@@H]1O[C@H](CO)[C@@H](O)[C@H]1O	> 100	> 100	> 10	> 10	> 100	–	–
Cc1ncnc2c1ccn2[C@@H]1O[C@H](COP(=O)(O)OP(=O)(O)OP(=O)(O)O)[C@@H](O)[C@H]1O	–	–	–	–	–	120	Activity (Enterovirus C [10]): inactive; Activity (Enterovirus C [11]): Active; Activity (Enterovirus C [12]): 60%
